Reference: ChEMBL document CHEMBL1629683, “HIV-1 protease codon 36 polymorphisms and differential development of resistance to nelfinavir, lopinavir, and atazanavir in different HIV-1 subtypes” (Antimicrob Agents Chemother, 2010)
The source made the active and inactive calls. The calls are words filed in the database; no cut-off is given here.

Tests used:
[1] = tested on: Human immunodeficiency virus 1; assay: Antiviral activity against wild type HIV1 subtype CRF02_AG infected in human cord blood mononuclear cells assessed as inhibition of viral replication after 48 hrs by luciferase reporter gene assay; format: functional, organism-based; settings: Human immunodeficiency virus 1, subtype CRF02_AG
[2] = tested on: Human immunodeficiency virus 1; assay: Selectivity ratio of EC50 for HIV1 subtype B harboring protease polymorphism at M36 position infected in human cord blood mononuclear cells to EC50 for HIV1 subtype B harboring protease polymorphism at I36 position infected in human cord blood mononuclear cells; format: functional
[3] = tested on: Human immunodeficiency virus 1; assay: Selectivity ratio of EC50 for HIV1 subtype C harboring protease L23I, M46I, L89T and polymorphism at M36 position to EC50 for wild type HIV1 subtype C M36
[4] = tested on: Human immunodeficiency virus 1; assay: Antiviral activity against HIV1 subtype B harboring protease polymorphism at M36 position infected in human TZM-bl cells assessed as inhibition of viral replication after 48 hrs by luciferase reporter gene assay; format: functional, organism-based
In short: (§1)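 TZM-bl cells (10⁴/well) in DMEM with 10% FBS were infected with the week-0 or week-35 polymorphic variant. After 48 h, cells were PBS-rinsed and lysed, and luciferase activity was read as relative light units. Results are means of three independent experiments run in duplicate.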

[5] = tested on: Human immunodeficiency virus 1; assay: Selectivity ratio of EC50 for HIV1 subtype C harboring protease polymorphism at I36 position to EC50 for wild type HIV1 subtype C; format: functional
[6] = tested on: Human immunodeficiency virus 1; assay: Selectivity ratio of EC50 for HIV1 subtype B harboring protease D30N, M46I, A71T and V77I mutant gene and polymorphism at M36 position to EC50 for wild type HIV1 subtype B; format: functional
[7] = tested on: Human immunodeficiency virus 1; assay: Antiviral activity against HIV1 subtype CRF02_AG harboring protease polymorphism at I36 position infected in human TZM-bl cells assessed as inhibition of viral replication after 48 hrs by luciferase reporter gene assay; format: functional, organism-based; in short: as §1
[8] = tested on: Human immunodeficiency virus 1; assay: Antiviral activity against wild type HIV1 subtype B infected in human cord blood mononuclear cells assessed as inhibition of viral replication after 48 hrs by luciferase reporter gene assay; format: functional, organism-based; settings: Human immunodeficiency virus 1, subtype B
[9] = tested on: Human immunodeficiency virus 1; assay: Antiviral activity against wild type HIV1 subtype C infected in human cord blood mononuclear cells assessed as inhibition of viral replication after 48 hrs by luciferase reporter gene assay; format: functional, organism-based; settings: Human immunodeficiency virus 1, subtype C
[10] = tested on: Human immunodeficiency virus 1; assay: Antiviral activity against HIV1 subtype CRF02_AG harboring protease polymorphism at I36 position and M46 mutant gene infected in human cord blood mononuclear cells assessed as inhibition of viral replication on day 7 by RT activity assay; settings: Human immunodeficiency virus 1, subtype CRF02_AG, 7 days
[11] = tested on: Human immunodeficiency virus 1; assay: Selectivity ratio of EC50 for HIV1 subtype CRF02_AG harboring protease polymorphism at I36 position and M46 mutant gene to EC50 for wild type HIV1 subtype CRF02_AG; format: functional
[12] = tested on: Human immunodeficiency virus 1; assay: Selectivity ratio of EC50 for HIV1 subtype CRF02_AG harboring protease L33I, M46I, A71T mutant gene and polymorphism at M36 position to EC50 for wild type HIV1 subtype CRF02_AG; format: functional
[13] = tested on: Human immunodeficiency virus 1; assay: Antiviral activity against HIV1 subtype C harboring protease D30N, E35G, I85V, L90M mutant gene and polymorphism at I36 position infected in human cord blood mononuclear cells assessed as inhibition of viral replication […]; format: functional, organism-based; settings: Human immunodeficiency virus 1, subtype C
In short: (§2)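 Cord blood mononuclear cells were PHA-stimulated for 72 h in RPMI 1640 with 10% FBS and IL-2. Cells were infected for 2 h with week-0 clonal virus or PI-selected virus (weeks 25 and 35 of selection). They were plated at 5 × 10⁵ cells/well with PI at 0.04 nM to 10 μM. Drug-containing medium was replenished on day 3, supernatant RT activity was read on day 7, and EC₅₀ was derived.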

[14] = tested on: Human immunodeficiency virus 1; assay: Antiviral activity against HIV1 subtype B harboring protease D30N, M46I, A71T and V77I mutant gene and polymorphism at M36 position of protease infected in human cord blood mononuclear cells assessed as inhibition of viral replication […]; format: functional, organism-based; settings: Human immunodeficiency virus 1, subtype B; in short: as §2
[15] = tested on: Human immunodeficiency virus 1; assay: Antiviral activity against HIV1 subtype C harboring protease L23I, M46I, L89T mutant gene and polymorphism at M36 position infected in human cord blood mononuclear cells assessed as inhibition of viral replication […]; format: functional, organism-based; settings: Human immunodeficiency virus 1, subtype C; in short: as §2
[16] = tested on: Human immunodeficiency virus 1; assay: Antiviral activity against HIV1 subtype B harboring protease D30N, L33I, M46I, N88D mutant gene and polymorphism at I36 position infected in human cord blood mononuclear cells assessed as inhibition of viral replication […] by […]; format: functional, organism-based; settings: Human immunodeficiency virus 1, subtype B; in short: as §2
[17] = tested on: Human immunodeficiency virus 1; assay: Antiviral activity against HIV1 subtype B harboring protease polymorphism at I36 position infected in human TZM-bl cells assessed as inhibition of viral replication after 48 hrs by luciferase reporter gene assay; format: functional, organism-based; in short: as §1
[18] = tested on: Human immunodeficiency virus 1; assay: Antiviral activity against HIV1 subtype CRF02_AG harboring protease L33I, M46I, A71T mutant gene and polymorphism at M36 position infected in human cord blood mononuclear cells assessed as inhibition of viral replication […]; format: functional, organism-based; settings: Human immunodeficiency virus 1, subtype CRF02_AG; in short: as §2
[19] = tested on: Human immunodeficiency virus 1; assay: Antiviral activity against HIV1 subtype CRF02_AG harboring protease polymorphism at I36 position and I50FILV, A71V mutant gene infected in human cord blood mononuclear cells assessed as inhibition of viral replication […]; format: functional, organism-based; settings: Human immunodeficiency virus 1, subtype CRF02_AG; in short: as §2
[20] = tested on: Human immunodeficiency virus 1; assay: Antiviral activity against HIV1 subtype B harboring protease polymorphism at M36 position M46I, I50L, N88S mutant gene infected in human cord blood mononuclear cells assessed as inhibition of viral replication […]; format: functional, organism-based; settings: Human immunodeficiency virus 1, subtype B; in short: as §2
[21] = tested on: Human immunodeficiency virus 1; assay: Antiviral activity against HIV1 subtype C harboring protease E35G mutant gene and polymorphism at I36 position infected in human cord blood mononuclear cells assessed as inhibition of viral replication […]; format: functional, organism-based; settings: Human immunodeficiency virus 1, subtype C; in short: as §2
[22] = tested on: Human immunodeficiency virus 1; assay: Antiviral activity against HIV1 subtype B harboring protease polymorphism at I36 position and M46I, I50L, N88S mutant gene infected in human cord blood mononuclear cells assessed as inhibition of viral replication […]; format: functional, organism-based; settings: Human immunodeficiency virus 1, subtype B; in short: as §2
[23] = tested on: Human immunodeficiency virus 1; assay: Antiviral activity against HIV1 subtype CRF02_AG harboring protease polymorphism at M36 position and I50FILV, A71V mutant gene infected in human cord blood mononuclear cells assessed as inhibition of viral replication […]; format: functional, organism-based; settings: Human immunodeficiency virus 1, subtype CRF02_AG; in short: as §2
[24] = tested on: Human immunodeficiency virus 1; assay: Antiviral activity against HIV1 subtype C harboring protease L23I, M46I/M, L89T mutant gene and polymorphism at M36 position infected in human cord blood mononuclear cells assessed as inhibition of viral replication […]; format: functional, organism-based; settings: Human immunodeficiency virus 1, subtype C; in short: as §2
[25] = tested on: Human immunodeficiency virus 1; assay: Selectivity ratio of EC50 for HIV1 subtype CRF02_AG harboring protease M46, I47A, I84V mutant gene and polymorphism at I36 position to EC50 for wild type HIV1 subtype CRF02_AG; format: functional
[26] = tested on: Human immunodeficiency virus 1; assay: Selectivity ratio of EC50 for HIV1 subtype CRF02_AG harboring protease L76V, M46I, I84V mutant gene and polymorphism at M36 position to EC50 for wild type HIV1 subtype CRF02_AG; format: functional
[27] = tested on: Human immunodeficiency virus 1; assay: Selectivity ratio of EC50 for HIV1 subtype C harboring protease L32I, M46I/M, L76V mutant gene and polymorphism at I36 position to EC50 for wild type HIV1 subtype C; format: functional
[28] = tested on: Human immunodeficiency virus 1; assay: Antiviral activity against HIV1 subtype CRF02_AG harboring protease L76V, M46I, I84V mutant gene and polymorphism at M36 position infected in human cord blood mononuclear cells assessed as inhibition of viral replication […]; format: functional, organism-based; settings: Human immunodeficiency virus 1, subtype CRF02_AG; in short: as §2
[29] = tested on: Human immunodeficiency virus 1; assay: Antiviral activity against HIV1 subtype C harboring protease L10R, M46I, I54V, V82S mutant gene and polymorphism at M36 position infected in human cord blood mononuclear cells assessed as inhibition of viral replication […]; format: functional, organism-based; settings: Human immunodeficiency virus 1, subtype C; in short: as §2
[30] = tested on: Human immunodeficiency virus 1; assay: Antiviral activity against HIV1 subtype C harboring protease L32I, M46I/M, L76V mutant gene and polymorphism at I36 position infected in human cord blood mononuclear cells assessed as inhibition of viral replication after 48 hrs by luciferase reporter gene assay; format: functional, organism-based; settings: Human immunodeficiency virus 1, subtype C
[31] = tested on: Human immunodeficiency virus 1; assay: Antiviral activity against HIV1 subtype B harboring protease polymorphism at M36 position and L10F, V82A mutant gene infected in human cord blood mononuclear cells assessed as inhibition of viral replication after 48 hrs by luciferase reporter gene assay; format: functional, organism-based; settings: Human immunodeficiency virus 1, subtype B
[32] = tested on: Human immunodeficiency virus 1; assay: Selectivity ratio of EC50 for HIV1 subtype C harboring protease L10R, M46I, I54V, V82S mutant gene and polymorphism at M36 position to EC50 for wild type HIV1 subtype C; format: functional
[33] = tested on: Human immunodeficiency virus 1; assay: Antiviral activity against HIV1 subtype CRF02_AG harboring protease M46, I47A, I84V mutant gene and polymorphism at I36 position infected in human cord blood mononuclear cells assessed as inhibition of viral replication on day 7 by RT activity assay; settings: Human immunodeficiency virus 1, subtype CRF02_AG, 7 days

## Cc1c(O)cccc1C(=O)N[C@@H](CSc1ccccc1)[C@H](O)CN1C[C@H]2CCCC[C@H]2C[C@H]1C(=O)NC(C)(C)C [NELFINAVIR]
[1]
  EC50: 5.7 nM
[2]
  Ratio EC50: 2
[3]
  Ratio EC50: 163
[4]
  Activity: Active
[5]
  Ratio EC50: 1158
[6]
  Ratio EC50: 70
[7]
  Activity: Active
[8]
  EC50: 9.8 nM
[9]
  EC50: 1.67 nM
[10]
  EC50: 55 nM
[11]
  Ratio EC50: 6
[12]
  Ratio EC50: 35
[13]
  EC50: 3470 nM
[14]
  EC50: 1140 nM
[15]
  EC50: 272 nM
[16]
  EC50: 1460 nM
[17]
  Activity: Active
[18]
  EC50: 202 nM

## COC(=O)N[C@H](C(=O)N[C@@H](Cc1ccccc1)[C@@H](O)CN(Cc1ccc(-c2ccccn2)cc1)NC(=O)[C@@H](NC(=O)OC)C(C)(C)C)C(C)(C)C [ATAZANAVIR]
[19]
  EC50: 18.6 nM
[20]
  EC50: 183 nM
[21]
  EC50: 3.7 nM
[22]
  EC50: 7.1 nM
[23]
  EC50: 9.3 nM
[24]
  EC50: 88 nM

## Cc1cccc(C)c1OCC(=O)N[C@@H](Cc1ccccc1)[C@@H](O)C[C@H](Cc1ccccc1)NC(=O)[C@H](C(C)C)N1CCCNC1=O [LOPINAVIR]
[25]
  Ratio EC50: 101
[26]
  Ratio EC50: 22
[27]
  Ratio EC50: 46
[28]
  EC50: 134 nM
[29]
  EC50: 418 nM
[30]
  EC50: 157 nM
[31]
  EC50: 196 nM
[32]
  Ratio EC50: 190
[33]
  EC50: 1470 nM
